Fibroblast inh – blocks proliferation of human lung fibroblasts; LL 47 human lung fibroblast viability, ATP luminescence; hits give low values; viability, % at 10 µM; 85,000 tested, 1.1% active;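 active means viability at or below 50% in the single dose screen; inactive means viability above 50%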;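 further: compound exposure lasted 72 h before the ATP readout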
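test system = LL 47 human lung fibroblasts | amount = 1,150 fibroblasts seeded per well | medium = 15% FBS in IMEM | times = overnight cell rest, 72 h compound treatment at 37 °C | measured by = CellTiter-Glo luminescence measuring cellular ATP | read-out = viability percentage against median untreated-cell control | benchmarks = cell-only wells, no compound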
HUVEC inhibit – blocks proliferation of human endothelial cells. HUVEC proliferation, CellTiter-Glo luminescence, 72 h; hits give low values. viability, % at 10 µM (by protocol). 86,000 tested, 1.1% active;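 active means viability at or below 30%; inactive means viability above 30%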
H69AR growth 86K – growth inhibitors of human H69AR lung tumor cells; AID 598; viability, % at 10 µM; H69AR lung tumor viability, ATP luminescence, 72 h; hits give low values; 85,000 tested, 6% active;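 active means viability at or below 40%; inactive means viability above 40%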;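 further: multidrug resistant small cell line overexpressing MRP-1 efflux transporter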
Jurkat viability – cytotoxicity toward Jurkat cells; 56,000 tested, 1.2% active; inhibition, % at 4 µM; AID 463; Jurkat E6.1 viability, ATP luminescence, 48 h;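 active means inhibition above the mean inhibition of all tested compounds plus 3 SD, cut at about 28% in these data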
E coli WT exp – growth inhibitors of E. coli BW25113 wild type; OD600 absorbance; growth inhibition, % at 100 µM; 98,000 tested, 0.15% active;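 active means growth inhibition above about 50% at one test dose, limit read from the data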;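 further: growth measured after 20 h incubation at 37 °C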
Ecoli tolC – growth inhibitors of E. coli BW25113 tolC mutant. OD615. growth inhibition, % at 10 µM (by protocol). 65,000 tested, 2.2% active. AID 573;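 active means growth inhibition at or above a cutoff equal to the mean over every tested compound plus 3 SD, cut at about 60% in these data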;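 further: growth measured after 20 h incubation at 37 °C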
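Test system: E. coli BW25113 ΔtolC::kan bacteria | Medium: Kanamycin-containing LB broth (50 µg/mL) | Dosing: One dose of 10 µM final | Times: 20 h incubation with compound, 37 °C | Detection: Optical density read at 615 nm | Read-out basis: Percent growth inhibition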
A number is an active result; - = inactive; . = not tested or not shown. Only some compounds are listed: those with a hit (about 6.4% of all), similar ones and a draw of the others.

SMILES	Fibroblast inh	HUVEC inhibit	H69AR growth 86K	Jurkat viability	E coli WT exp	Ecoli tolC
CCCOc1ccc(N2C(=O)CC(S/C(N)=N/N=C(\C)c3cccs3)C2=O)cc1 (centres undefined)	.	.	.	.	-	.
COC(=O)C1=C(O)C(C(=O)OC)C(c2ccc(C)cc2)C(C#N)(C#N)C1c1ccc(C)cc1 (centres undefined)	-	-	4.0	.	.	.
CCOC(=O)SC1=N/C(=C\c2ccc(N(C)C)cc2)C(=O)S1	-	-	27	-	-	-
C=CCn1c(SCc2c(C)noc2C)nc2sc3c(c2c1=O)CCCCC3	-	-	-	-	-	-
COC(=O)c1ccc(Oc2nc(C(N)=O)cc(-c3ccccc3)n2)cc1	-	-	12.1	.	-	.
CC(C)Cn1c(SCC(=O)NC(=O)Nc2ccc3c(c2)OCCO3)nc2ccccc2c1=O	-	-	-	-	-	-
Cc1nn(Cc2ccc(C(=O)N3c4ccc(F)cc4CCC3C)o2)c(C)c1Br (centres undefined)	-	-	-	-	-	96
O=C(NCCc1ccccc1)c1nc2c(nnn2Cc2ccccc2Cl)c(=O)[nH]1	-	-	-	-	-	96.6
COc1cc(NC(=O)Nc2ccccc2)c(OC)cc1NC(=O)CN1CCCCC1	-	12.5	-	-	-	-
Cc1nnc(SCc2ccccc2Cl)n1CC1CCCO1 (centres undefined)	-	-	-	-	-	-
O=C(NCCN1CCOCC1)NC1(C(F)(F)F)Oc2ccccc2O1	-	-	18	.	-	-
CCOc1ccccc1-c1cc(-c2ccc(OC)cc2)nc2c1c(=O)n(C)c(=O)n2C	-	-	20.6	-	.	-
CCOC(=O)c1[nH]c(C)c(C(=O)Nc2ccccc2C)c1C	-	-	26.0	78.6	-	-
CCCCNC(=O)CCC(=O)Nc1ncc(-c2ccc(C)cc2)n1C	-	-	-	-	-	-
CC(C)C(=O)NC(c1ccco1)c1ccc2cccnc2c1O (centres undefined)	14	2.1	1.9	90	-	-
Cn1c(/C=C/c2ccc([N+](=O)[O-])o2)nc2ccccc2c1=O	5.2	16	-0.5	.	65	.
CC(C)(C)NC(=O)Cn1nnc(-c2ccccc2NC(=O)c2ccco2)n1	-	-	-	.	.	.
Cc1ccc(Cc2c(C)nc3nc(SCC(=O)NCc4ccco4)nn3c2C)cc1	.	.	.	.	-	-
O=C(CCC1COc2ccccc2O1)Nc1cccnc1 (centres undefined)	-	-	-	-	-	-
CN(c1ccccc1)C(c1ccc(F)cc1)c1nnnn1CC1CCCO1 (centres undefined)	-	-	-	-	-	-
CCc1ccc(CNCc2cccnc2)cc1	-	-	-	-	-	-
O=C(OCC#CCSc1nnc(-c2cccc3ccccc23)o1)c1ccco1	-	-	30	.	-	.
CCn1c2c(c3cc(Br)ccc31)CCC/C2=N\O	-	-	-	-	-	-
Cc1cc(-c2ccco2)c(C#N)c2nc3ccccc3n12	-	-	-	.	-	81.0
COC(=O)c1ccc(C)c(NS(=O)(=O)c2ccc(C)c([N+](=O)[O-])c2)c1	.	.	.	.	-	.
SMILES	Fibroblast inh	HUVEC inhibit	H69AR growth 86K	Jurkat viability	E coli WT exp	Ecoli tolC
Cc1ccc(OCc2nc(C#N)c(N3CCN(Cc4ccccc4)CC3)o2)cc1	-	-	.	-	-	64
COC(=O)COc1ccc(S(=O)(=O)Nc2cc(OC)ccc2OC)cc1	-	-	-	-	-	-
COc1ccc(Br)cc1/C=C/C(=O)Nc1c(C)cccc1C	.	.	.	.	-	.
O=S(=O)(NCC(O)COCc1ccco1)c1cccs1 (centres undefined)	-	-	-	.	-	-
CCN(CC)CCCNC(=O)c1cc2c(-c3ccc(Cl)cc3)nn(C)c2s1	19	2.4	1.8	-	-	-
CCC(c1nnnn1Cc1ccccc1)N(Cc1ccco1)Cc1cc2cc(OC)ccc2[nH]c1=O (centres undefined)	-	-	16.2	-	-	-
COc1ccc(NC(=O)Cn2nnc(-c3ccccc3NC(=O)c3cccs3)n2)cc1	.	-	7.5	-	-	-
CC(=O)c1cc2c(cc1NS(=O)(=O)c1ccc(C)cc1)OCCO2	-	-	18	76	-	-
COc1ccc(S(=O)(=O)Cc2ccccc2)cc1N	-	-	37	-	-	-
CCCC(=O)NC(c1ccco1)c1cc(Cl)c2cccnc2c1O (centres undefined)	3.1	12	0.9	-	-	-
Cc1ccc(C(c2nnnn2CCc2ccccc2)N2CCC(C)CC2)cc1 (centres undefined)	-	-	-	.	.	.
O=C(CSC1=NCCN1)NC12CC3CC(CC(C3)C1)C2	-	-	16	-	-	-
CCN(CC(=O)NC(C)C)Cc1nc2sc3c(c2c(=O)[nH]1)CCC3	-	-	37	.	-	.
CCOc1ccc(NC(C)c2cc(Cl)ccc2O)cc1 (centres undefined)	-	-	-	-	-	-
CC1CCCCC1NCC(=O)Nc1ccccc1-c1ccccc1 (centres undefined)	-	-	-	.	.	.
COCCc1ccc(OCC(O)CNC(C)C)cc1 (centres undefined)	-	-	-	.	.	-

Screens: PubChem, several laboratories
